Source: PubChem
Rows were chosen to be rich in hits. Some 1.8% of all compounds tested hit in one or more screens of this group.
697 NFkB inh = lowers PMA/ionomycin-induced NF-kB signal in 697 B cells. AID 435022. hit rate 0.33% among 330,000. 697 B-cell NF-kB luciferase reporter, 16 h. inhibition, % at 4 µM; in the data active = inhibition above about 35%
iPSC survival up = increases survival of single human iPS cells; hiPSC single-cell survival, ATPlite luminescence; 100% = ROCK inhibitor wells, 0% = DMSO; survival enhancement, % at 20 µM; hit rate 0.044% among 360,000; AID 602274; in the data active = survival enhancement above about 18%;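 also: cells exposed to compounds for 16 hours before the ATP read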
Gli-Sufu antag = blocks Gli-Sufu signaling in a luciferase reporter; Sufu-KO-LIGHT fibroblasts, Gli luciferase reporter luminescence; inhibition, % at 5 µM; hit rate 0.74% among 340,000;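 active = inhibition above about 55%, limit read from the data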;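 also: 0% = DMSO-treated cells and 100% = wells with medium but no cells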
Jurkat NFkB inh = lowers PMA/ionomycin-induced NF-kB signal in Jurkat cells; PMA/ionomycin-induced NF-kB luciferase reporter, luminescence; inhibition, % at 4 µM; hit rate 0.53% among 330,000; in the data active = inhibition above about 50%
Lipid droplet = modulators of hepatic lipid droplet formation | inhibition, % at 6.5 µM | AML12 mouse hepatocytes, oleate lipid droplets, BODIPY imaging | hit rate 0.4% among 240,000 | AID 1656;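 active = lipid droplet intensity inhibited by at least 50%, with more than 500 cells counted; inconclusive = wells with under 300 cells, treated as cytotoxic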
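Material – mouse AML12 hepatocyte cell line, fixed after treatment · Compound dosing – one dose, 6.5 µM compound · Times – compound with oleate, overnight · Measured by – Image-based BODIPY and DAPI two-channel analysis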
TAG inh = triacylglycerol accumulation inhibition; H9c2 cells, Nile Red lipid (TAG) fluorescence; cells loaded with 200 µM oleic acid; inhibition, % at 12.5 µM; hit rate 0.66% among 230,000; AID 651582;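 active = pattern-corrected inhibition of lipid staining of at least 50% with the nuclear-stain viability signal not falling by more than 50%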;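 also: 0% = DMSO wells and 100% = triacsin C control wells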
Jurkat NFkB conf = inhibitors of the PMA/ionomycin-induced NF-kB reporter in Jurkat cells, retest; shares compounds with Jurkat NFkB inh; Jurkat NF-kB luciferase, 16 h; inhibition, % at 4 µM; hit rate 27% among 2,700; AID 435020;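 active = inhibition reaching about 45% at 4 µM in either replicate, limit read from the data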;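 also: plate controls were PMA/ionomycin stimulated DMSO wells for no effect and unstimulated DMSO wells for full effect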
697 NFkB conf = lowers PMA/ionomycin-induced NF-kB signal in 697 B cells; inhibition, % at 4 µM; shares compounds with 697 NFkB inh; hit rate 35% among 2,000; AID 449746; 697 B-cell NF-kB luciferase, 16 h; in the data active = inhibition mostly above about 28%, no sharp cut-off; inactive = mostly below about 22%
Gli-Sufu confirm = Gli-SUFU antagonism confirmation, single concentration; AID 602428; inhibition, % at 5 µM; hit rate 40% among 2,500; Sufu-KO-LIGHT cells, Gli luciferase reporter, luminescence; shares compounds with Gli-Sufu antag;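 active = mean inhibition at 5 µM reaching about 45%, limit read from the data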;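 also: plate controls were DMSO-treated cells for no effect and wells lacking cells for full effect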
SufuKO cytotox = cytotoxicity counter-screen for Gli-SUFU antagonists. shares compounds with Gli-Sufu antag. Sufu-KO-LIGHT cells cytotoxicity, ATP luminescence. cytotoxicity, % at 5 µM. hit rate 32% among 2,500. AID 651994;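 active = mean cytotoxicity at 5 µM above about 25%, limit read from the data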;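 also: cells exposed to compound overnight for roughly 16 to 18 hours; plate controls were DMSO wells with cells for no effect and medium without cells for full effect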
Wnt3a counter = inhibits Wnt3a reporter, counter-screen for Gli-SUFU antagonists | shares compounds with Gli-Sufu antag | Wnt-LIGHT cells, Wnt3a-driven luciferase reporter, luminescence | inhibition, % at 6.25 µM | hit rate 20% among 2,500 | AID 651995;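 active = mean inhibition above about 25%, limit read from the data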
Starred values were filed as active, the others as inactive; ? = inconclusive; . = no result shown.

SMILES | 697 NFkB inh | iPSC survival up | Gli-Sufu antag | Jurkat NFkB inh | Lipid droplet | TAG inh | Jurkat NFkB conf | Gli-Sufu confirm | SufuKO cytotox | Wnt3a counter | others
CC(=O)Nc1cccc(NC(=O)C(C)N2c3cccc4cccc(c34)S2(=O)=O)c1 (stereo not drawn) | 10.9 | -0.4 | 10.1 | 4.8 | -6.1 | . | . | . | . | .
O=[N+]([O-])c1ccc(Cl)c(S(=O)(=O)NCCc2ccccn2)c1 | 11.4 | -3.0 | 8.4 | -165.7 | . | 4.3 | 18.6 | . | . | .
CCC1CCCCN1C(=O)c1cc(COc2ccc3ncccc3c2)on1 (stereo not drawn) | -31.0 | 0.8 | 72.0* | 57.8* | -89.9 | -35.6 | 60.0* | 71.9* | 34.9* | 16.8
O=C(c1ccc(Cl)cc1)c1cc([N+](=O)[O-])ccc1N1CCOCC1 | 8.3 | 0.0 | 53.1 | 69.9* | ? | 35.0 | 40.8 | 51.1* | 47.0* | -41.0
O=c1[nH]c(/C=C2\C=Nc3ccccc32)c(O)n1Cc1ccccc1F | -18.4 | -0.1 | 56.2* | 84.0* | -68.1 | 46.3 | 9.6 | 65.3* | 26.7* | 10.4
COc1ccccc1C1CC(=O)Nc2cc(C)c(C)cc21 (stereo not drawn) | -18.9 | -0.7 | 19.5 | 34.7 | -17.8 | . | . | . | . | .
COc1cc(CNCc2ccccn2)ccc1OCC(=O)NC(C)(C)C | -60.5 | 4.5 | 13.9 | 35.4 | 0.6 | . | . | . | . | .
COc1ccc(C(=O)N2CCN(c3ccc([N+](=O)[O-])c(NCCc4ccc(OC)c(OC)c4)c3)CC2)cc1 | 15.3 | -2.6 | 78.8* | 73.4* | -40.1 | . | 75.2* | 76.3* | 32.4* | -17.1
CCCCCCCn1ccc(=N)cc1 | 89.0* | 0.8 | 84.2* | 65.8* | -61.5 | -39.6 | 74.2* | 88.1* | 34.9* | 42.7* | 697 NFkB conf=82.8*
Cc1cc(C)nc(SCC(=O)Nc2ccnc3ccccc23)n1 | 23.3 | -0.6 | 64.4* | 63.9* | -7.7 | -42.0 | 64.7* | 66.7* | 13.9 | 41.0*
O=C(NCc1ccco1)c1cc([N+](=O)[O-])ccc1N1CCCCC1 | -5.2 | 0.6 | 5.4 | 2.1 | 12.9 | . | . | . | . | .
COC(=O)[C@@]1(C)[C@H]2C(=O)N(C)C(=O)[C@H]2[C@H]2CN=C(SC)N21 | -1.9 | 1.5 | 0.4 | . | . | 1.5 | . | . | . | .
COc1ccc(CCNc2ncnc3c2oc2ccccc23)cc1OC | 46.9* | -1.3 | 73.3* | 62.0* | . | . | 57.4* | 74.8* | 28.1* | 30.7* | 697 NFkB conf=54.0*
CCOCCOC(=O)c1[nH]c2c(c1C)C(=O)CC(c1ccccc1)C2 (stereo not drawn) | -53.1 | -0.5 | 51.7 | 60.3* | . | . | 51.4* | 53.4* | 60.1* | -40.3
Cc1cc(N2CCC(C)CC2)nc(NCc2ccccc2)n1 | -27.6 | -3.0 | 51.9 | 53.3* | . | . | 4.2 | 21.6 | 31.2* | -16.6
Cc1cc(N2CCN(c3nc4ccccc4s3)CC2)n2ncnc2n1 | 53.7* | -4.2 | 71.2* | 61.7* | . | . | 54.0* | 66.1* | 38.5* | -18.8 | 697 NFkB conf=42.0*
O=C(N/N=C/c1cccs1)C1COc2ccccc2O1 (stereo not drawn) | -61.9 | 0.2 | -5.8 | -5.1 | -2.4 | . | . | . | . | .
CN(C)c1cc[n+](CC(=O)c2ccc(-c3ccccc3)cc2)cc1 | 61.8* | -4.4 | 87.5* | 73.2* | 2.2 | -7.9 | 60.2* | 85.9* | 38.0* | 38.8* | 697 NFkB conf=46.0*
COC(=O)C1CCN(C(=O)c2oc3c(Cl)cc(C)cc3c2C)CC1 | -264.5 | -0.5 | -103.0 | -99.5 | -22.2 | . | . | . | . | . | 697 NFkB conf=-281.8
O=C(CCC1CCCCC1)NCCN1C2=NC[C@H](Cc3ccccc3)N2C[C@H]1Cc1ccc(O)cc1 | 11.3 | -0.7 | 0.6 | 1.2 | -11.6 | . | . | . | . | .
Cc1ccc2nc(SCC(=O)Nc3cc(C)on3)c(C)cc2c1 | -31.2 | 0.9 | -6.1 | -9.2 | -1.4 | . | . | . | . | .
Oc1ccc(Nc2nc(-c3ccccc3)nc3ccccc23)cc1 | 12.2 | -0.8 | 25.8 | 0.0 | -7.1 | . | . | . | . | .
Cc1cccc(N/C=C/C(=O)c2cccs2)c1C | -180.1 | -2.2 | -73.0 | -167.5 | -25.8 | . | -13.9 | . | . | .
CCOC(=O)C1CCCN(S(=O)(=O)c2ccc(S(=O)(=O)N(CC)CC)cc2)C1 (stereo not drawn) | 43.2* | 0.0 | 77.5* | 59.7* | -25.1 | -33.0 | 62.2* | 74.5* | 32.4* | 9.2 | 697 NFkB conf=52.0*
COc1ccccc1C(=O)Nc1ccc(N2CCCCC2)cc1 | -198.0 | -1.4 | -105.0 | -164.9 | 13.8 | -16.2 | -55.3 | . | . | .
SMILES | 697 NFkB inh | iPSC survival up | Gli-Sufu antag | Jurkat NFkB inh | Lipid droplet | TAG inh | Jurkat NFkB conf | Gli-Sufu confirm | SufuKO cytotox | Wnt3a counter | others
O=C(COc1ccc2ccccc2c1)NNC(=O)c1ccccc1 | -2.8 | -0.6 | 51.3 | 4.6 | . | . | . | 17.7 | 2.8 | 5.8
Cc1c(C(=O)N/N=C/c2ccc(Cl)cc2)[nH]c2ccc(Cl)cc12 | 22.6 | -2.4 | 50.1 | 52.5* | -163.1 | 42.2 | 51.1* | 54.5* | 57.7* | -34.0
Cc1cc(N2CCOCC2)n2ncc(-c3ccccc3)c2n1 | -318.1 | -2.7 | -9.5 | -149.0 | 27.5 | . | . | . | . | . | 697 NFkB conf=-484.5
O=C(Nc1ccccc1)C(=O)c1c[nH]c2ccccc12 | -299.5 | -0.6 | -73.6 | -214.9 | 13.7 | . | -142.8 | . | . | . | 697 NFkB conf=-328.5
Cc1nc2ccccc2c2c1CC(C(C)(Cl)Br)O2 (stereo not drawn) | -44.7 | -0.3 | 55.4* | 55.5* | -18.6 | -22.1 | 56.1* | 58.4* | 22.3 | 7.1
O=S(=O)(NCC1CCCO1)c1ccc(-c2ccc(S(=O)(=O)NCC3CCCO3)cc2)cc1 (stereo not drawn) | 47.8* | 0.1 | 73.7* | 70.3* | -17.5 | -37.5 | 69.3* | 67.3* | 31.0* | 34.7* | 697 NFkB conf=82.7*
COc1ccc(/C=C/C(=O)c2cc(F)ccc2OC(=O)c2ccccc2)cc1OC | -220.7 | -5.9 | 50.4 | 58.4* | . | 80.4* | 61.0* | 60.4* | 49.5* | 16.3
O=C(N/N=C/c1ccc(O)cc1)c1[nH]c2ccc(Br)cc2c1-c1ccccc1 | -3.5 | -2.7 | 63.4* | 60.2* | ? | 28.5 | 30.9 | 62.6* | 72.4* | 16.6
O=C(c1cc(COc2cccc3cnccc23)on1)N1CCCC(CCCO)C1 (stereo not drawn) | 56.1* | -0.2 | 79.7* | 54.7* | -37.1 | -9.9 | 77.2* | 74.5* | 28.9* | 4.0 | 697 NFkB conf=101.5*
